Reference: ChEMBL document CHEMBL1138851, “Synthesis, antifungal activity, and structure-activity relationships of coruscanone A analogues” (J Med Chem, 2006)
Values after ≈ are worked out from the molar mass of the structure shown.

Experiments:
[1] = test system: Candida albicans; test: Antifungal activity against Candida albicans ATCC 90028; type: functional, organism-based
Outline: (§1)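 Broth microdilution; samples serially diluted in 20% DMSO/saline, duplicate wells. Inoculum 1.0 × 10⁴ CFU/ml in RPMI 1640/2% dextrose/0.03% glutamine/MOPS, pH 6.0. Incubated 37 °C, 18–24 h; OD630 read before and after incubation. IC50 from percent growth vs concentration; MIC as lowest concentration with no detectable growth; MFC as no growth on agar after plating 5 μl from clear wells.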

[2] = test system: Candida albicans; test: Antifungal activity against fluconazole-susceptible Candida albicans; type: functional, organism-based
Outline: as §1, with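 “wells.” for “wells. Inoculum 1.0 × 10⁴ CFU/ml in RPMI 1640/2% dextrose/0.03% glutamine/MOPS, pH 6.0.”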

[3] = test system: Candida albicans; test: Antifungal activity against fluconazole-resistant Candida albicans; type: functional, organism-based
Outline: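 Broth microdilution (NCCLS-based) against patient isolate #17 (last isolate during fluconazole therapy, azole-resistant); samples serially diluted in 20% DMSO/saline, tested in duplicate. Inoculum 1.0 × 10⁴ CFU/ml in RPMI 1640/2% dextrose/0.03% glutamine/MOPS pH 6.0; 37 °C, 18–24 h; OD630 read before and after. IC50 from % growth versus concentration; MIC = no detectable growth; MFC by subculture onto agar. Means of three independent experiments.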

[4] = test system: Cryptococcus neoformans; test: Antifungal activity against Cryptococcus neoformans ATCC 90113; type: functional, organism-based
Outline: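 Serial dilutions in 20% DMSO/saline, tested in duplicate. Inoculum 1.0 × 10⁵ CFU/ml in Sabouraud dextrose broth. Incubated 30 °C, 72 h; OD630 read before and after incubation. IC50 from percent growth vs concentration; MIC as lowest concentration with no detectable growth; MFC as no growth on agar after plating 5 μl from clear wells.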

[5] = test system: Aspergillus fumigatus; test: Antifungal activity against Aspergillus fumigatus ATCC 90906; type: functional, organism-based
[6] = test system: Vero; test: Cytotoxicity against Vero cells by neutral red method; type: cell-based; conditions: Chlorocebus sabaeus
Outline: (§2)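 Neutral red assay on ATCC-sourced Vero (African green monkey kidney […]) and LLC-PK1 (pig kidney epithelial) cells. Top test concentration 10 μg/mL. Values are means of three independent experiments.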

[7] = test system: LLC-PK1; test: Cytotoxicity against LLC-PK1 cells by neutral red method; type: cell-based; conditions: Sus scrofa; outline: as §2

| SMILES | IC50 [1] [µg/mL] | MFC [1] [µg/mL] | MIC [1] [µg/mL] | IC50 [2] [µg/mL] | MFC [2] [µg/mL] | MIC [2] [µg/mL] | IC50 [3] [µg/mL] | MFC [3] [µg/mL] | MIC [3] [µg/mL] | IC50 [4] [µg/mL] | MFC [4] [µg/mL] | MIC [4] [µg/mL] | IC50 [5] [µg/mL] | MFC [5] [µg/mL] | MIC [5] [µg/mL] | IC50 [6] [µg/mL] | IC50 [7] [µg/mL] |
| --- | --- | --- | --- | --- | --- | --- | --- | --- | --- | --- | --- | --- | --- | --- | --- | --- | --- |
| COC(/C=C/c1ccc(Cl)cc1)=C1\C(=O)C=C(C)C1=O | 1.39 (≈ 4.81 µM) | 4.17 (≈ 14.4 µM) | 4.17 (≈ 14.4 µM) | 0.64 (≈ 2.22 µM) | 2.92 (≈ 10.1 µM) | 2.08 (≈ 7.2 µM) | 0.86 (≈ 2.98 µM) | 2.92 (≈ 10.1 µM) | 2.92 (≈ 10.1 µM) | 2.23 (≈ 7.72 µM) | 12 (≈ 41.6 µM) | 12 (≈ 41.6 µM) | 20 (≈ 69.3 µM) | > 20 | > 20 | 5.5 (≈ 19 µM) | 3.1 (≈ 10.7 µM) |
| CC1=CC(=O)/C(=C(O)/C=C/c2ccco2)C1=O | > 20 |  |  |  |  |  |  |  |  | > 20 |  |  | > 20 |  |  |  |  |
| CC(=O)OC(/C=C/c1ccccc1)=C1\C(=O)C=C(C)C1=O | 8.56 (≈ 30.3 µM) | > 20 | > 20 | 3.79 (≈ 13.4 µM) | > 20 | > 20 | 5.84 (≈ 20.7 µM) |  |  | 20 (≈ 70.8 µM) | > 20 | > 20 | > 20 | > 20 | > 20 | 5.5 (≈ 19.5 µM) | 4.9 (≈ 17.4 µM) |
| CO/C(=C1\C(=O)C=C(C)C1=O)c1ccccc1 | 10.6 (≈ 46.4 µM) | > 20 | > 20 | 7.88 (≈ 34.5 µM) | > 20 | > 20 | 6.04 (≈ 26.5 µM) |  |  | > 20 | > 20 | > 20 | > 20 | > 20 | > 20 | > 10 | > 10 |
| CC1=CC(=O)/C(=C(O)/C=C/c2ccc(Cl)cc2)C1=O | 13 (≈ 47.3 µM) | > 20 | > 20 | 10 (≈ 36.4 µM) | > 20 | > 20 | 13 (≈ 47.3 µM) |  |  | > 20 | > 20 | > 20 | > 20 | > 20 | > 20 | > 10 | 6 (≈ 21.8 µM) |
| CC1=C(C)C(=O)C(=C(O)/C=C/c2ccccc2)C1=O | > 20 |  |  |  |  |  |  |  |  | > 20 |  |  | > 20 |  |  |  |  |
| CC1=C(C)C(=O)C(=C(/C=C/c2ccccc2)OC(=O)c2ccccc2)C1=O | > 20 |  |  |  |  |  |  |  |  | > 20 |  |  | > 20 |  |  |  |  |
| CC1=CC(=O)/C(=C(\O)c2ccccc2)C1=O | > 20 |  |  |  |  |  |  |  |  | > 20 |  |  | > 20 |  |  |  |  |
| COC(/C=C/c1ccc(OC)cc1)=C1\C(=O)C=C(C)C1=O | 3.03 (≈ 10.7 µM) | 10 (≈ 35.2 µM) | 10 (≈ 35.2 µM) | 1.56 (≈ 5.49 µM) | 6.67 (≈ 23.5 µM) | 5 (≈ 17.6 µM) | 4.29 (≈ 15.1 µM) | 13 (≈ 45.7 µM) | 10 (≈ 35.2 µM) | 3.41 (≈ 12 µM) | 17 (≈ 59.8 µM) | 15 (≈ 52.8 µM) | > 20 | > 20 | > 20 | 5 (≈ 17.6 µM) | 3.9 (≈ 13.7 µM) |
| C[C@@H]1[C@H](O)[C@@H](C)/C=C/C=C/C=C/C=C/C=C/C=C/C=C/[C@H](O[C@@H]2O[C@H](C)[C@@H](O)[C@H](N)[C@@H]2O)C[C@@H]2O[C@](O)(C[C@@H](O)C[C@@H](O)[C@H](O)CC[C@@H](O)C[C@@H](O)CC(=O)O[C@H]1C)C[C@H](O)[C@H]2C(=O)O [AMPHOTERICIN B] | 0.15 (≈ 0.162 µM) | 1.04 (≈ 1.13 µM) | 0.63 (≈ 0.682 µM) | 0.12 (≈ 0.13 µM) |  | 0.52 (≈ 0.563 µM) | 0.17 (≈ 0.184 µM) | 0.83 (≈ 0.898 µM) | 0.63 (≈ 0.682 µM) | 0.41 (≈ 0.444 µM) | 1.67 (≈ 1.81 µM) |  | 0.73 (≈ 0.79 µM) |  |  | 7 (≈ 7.58 µM) | 2.4 (≈ 2.6 µM) |
| COC(/C=C/c1ccccc1)=C1\C(=O)C=C(C)C1=O [CORUSCANONE A] | 0.8 (≈ 3.15 µM) | 2.08 (≈ 8.18 µM) | 2.08 (≈ 8.18 µM) | 0.47 (≈ 1.85 µM) | 1.25 (≈ 4.92 µM) | 1.25 (≈ 4.92 µM) | 0.68 (≈ 2.67 µM) | 2.08 (≈ 8.18 µM) | 2.08 (≈ 8.18 µM) | 2.04 (≈ 8.02 µM) | 8.33 (≈ 32.8 µM) | 8.33 (≈ 32.8 µM) | 19 (≈ 74.7 µM) | > 20 | > 20 | 4.9 (≈ 19.3 µM) | 3.4 (≈ 13.4 µM) |
| COc1cccc2c1C(=O)c1c(O)c3c(c(O)c1C2=O)C[C@@](O)(C(=O)CO)C[C@@H]3O[C@H]1C[C@H](N)[C@H](O)[C@H](C)O1 [DOXORUBICIN] |  |  |  |  |  |  |  |  |  |  |  |  |  |  |  | 7.5 (≈ 13.8 µM) | 0.65 (≈ 1.2 µM) |
| OC(Cn1cncn1)(Cn1cncn1)c1ccc(F)cc1F [FLUCONAZOLE] | 0.22 (≈ 0.718 µM) | > 200 | 0.45 (≈ 1.47 µM) | 0.24 (≈ 0.784 µM) | > 200 | 0.45 (≈ 1.47 µM) | 118 (≈ 385 µM) | > 200 | > 200 | 5.65 (≈ 18.4 µM) | > 200 | 37 (≈ 121 µM) | > 200 | > 200 | > 200 | > 10 | > 10 |
